Reference: ChEMBL document CHEMBL1914320, “C4-alkylthiols with activity against Moraxella catarrhalis and Mycobacterium tuberculosis” (Bioorg Med Chem, 2011)
In brackets after ≈: the same amount, converted by molar mass. Activity calls are given as the source filed them. The calls are words filed in the database; no cut-off is given here.

Columns and labels:
[1] = tested on: Escherichia coli; assay: Antibacterial activity against non-beta-lactamase producing Escherichia coli ATCC 25922 at 10 ug/disc after overnight incubation by disc diffusion assay; assay type: functional, organism-based
How it was run: (§1)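 Isolates were held at −80 °C. Five colonies were suspended in Mueller-Hinton broth to a 0.5 McFarland density and swabbed onto MH agar. Discs carried 10 μg compound, applied in methanol and dried at room temperature. Plates were incubated overnight at 37 °C, and the zone of inhibition was measured in mm from the disc edge. Controls were methanol-only and penicillin discs. Run blinded, in triplicate.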

[2] = tested on: Pseudomonas aeruginosa; assay: Antibacterial activity against non-beta-lactamase producing Pseudomonas aeruginosa ATCC 27853 at 10 ug/disc after overnight incubation by disc diffusion assay; assay type: functional, organism-based; how it was run: as §1
[3] = tested on: Staphylococcus aureus; assay: Antibacterial activity against non-beta-lactamase producing Staphylococcus aureus ATCC 25923 at 10 ug/disc after overnight incubation by disc diffusion assay; assay type: functional, organism-based; how it was run: as §1
[4] = tested on: Moraxella catarrhalis; assay: Antibacterial activity against beta-lactamase producing Moraxella catarrhalis isolate 3 at 10 ug/disc after overnight incubation by disc diffusion assay in presence of 1 mol equiv of glutathione; assay type: functional; conditions: for zone of inhibition at 10 µg/disc: read-out: IZ
[5] = tested on: Staphylococcus aureus; assay: Antibacterial activity against non-beta-lactamase producing Staphylococcus aureus ATCC 25923 after 48 hrs by microdilution broth method; assay type: functional, organism-based
How it was run: (§2)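 Broth microdilution followed CLSI guidelines. Compound was dissolved in 95% ethanol, diluted at least 10-fold into Mueller-Hinton broth, then serially two-fold diluted from 500 to 15.6 μg/mL. Actively growing culture was added at 5 × 10^5 cells/mL. Plates ran 48 h at 37 °C, scored for visible growth at 24 and 48 h. MIC was the lowest concentration without growth. For MBC, 10 μL from each clear well was plated on MH agar. Controls were ethanol and penicillin. Triplicate.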

[6] = tested on: Moraxella catarrhalis; assay: Antibacterial activity against beta-lactamase producing Moraxella catarrhalis isolate 4 at 10 ug/disc after overnight incubation by disc diffusion assay in presence of 1 mol equiv of glutathione; assay type: functional; conditions: for zone of inhibition at 10 µg/disc: read-out: IZ
[7] = tested on: Moraxella catarrhalis; assay: Antibacterial activity against beta-lactamase producing Moraxella catarrhalis isolate 2 at 10 ug/disc after overnight incubation by disc diffusion assay in presence of 1 mol equiv of glutathione; assay type: functional; conditions: for zone of inhibition at 10 µg/disc: read-out: IZ
[8] = tested on: Enterococcus faecalis; assay: Antibacterial activity against non-beta-lactamase producing Enterococcus faecalis ATCC 29212 at 10 ug/disc after overnight incubation by disc diffusion assay; assay type: functional, organism-based; how it was run: as §1
[9] = tested on: Enterococcus faecalis; assay: Antibacterial activity against non-beta-lactamase producing Enterococcus faecalis ATCC 29212 after 48 hrs by microdilution broth method; assay type: functional, organism-based; how it was run: as §2
[10] = tested on: Moraxella catarrhalis; assay: Antibacterial activity against beta-lactamase producing Moraxella catarrhalis isolate 5 at 10 ug/disc after overnight incubation by disc diffusion assay in presence of 1 mol equiv of glutathione; assay type: functional; conditions: for zone of inhibition at 10 µg/disc: read-out: IZ
[11] = tested on: Moraxella catarrhalis; assay: Antibacterial activity against beta-lactamase producing Moraxella catarrhalis isolate 1 at 10 ug/disc after overnight incubation by disc diffusion assay in presence of 1 mol equiv of glutathione; assay type: functional; conditions: for zone of inhibition at 10 µg/disc: read-out: IZ
[12] = tested on: Escherichia coli; assay: Antibacterial activity against non-beta-lactamase producing Escherichia coli ATCC 25922 after 48 hrs by microdilution broth method; assay type: functional, organism-based; how it was run: as §2
[13] = tested on: Pseudomonas aeruginosa; assay: Antibacterial activity against non-beta-lactamase producing Pseudomonas aeruginosa ATCC 27853 after 48 hrs by microdilution broth method; assay type: functional, organism-based; how it was run: as §2
[14] = tested on: Moraxella catarrhalis; assay: Antibacterial activity against beta-lactamase producing Moraxella catarrhalis isolate 1 at 10 ug/disc after overnight incubation by disc diffusion assay; assay type: functional; conditions: for zone of inhibition at 10 µg/disc: read-out: IZ; how it was run: as §1
[15] = tested on: Moraxella catarrhalis; assay: Antibacterial activity against beta-lactamase producing Moraxella catarrhalis isolate 2 at 10 ug/disc after overnight incubation by disc diffusion assay; assay type: functional; conditions: for zone of inhibition at 10 µg/disc: read-out: IZ; how it was run: as §1
[16] = tested on: Moraxella catarrhalis; assay: Antibacterial activity against beta-lactamase producing Moraxella catarrhalis isolate 4 at 500 ug/ml after overnight incubation by disc diffusion assay; assay type: functional, organism-based
[17] = tested on: Moraxella catarrhalis; assay: Antibacterial activity against beta-lactamase producing Moraxella catarrhalis isolate 3 at 10 ug/disc after overnight incubation by disc diffusion assay; assay type: functional; conditions: for zone of inhibition at 10 µg/disc: read-out: IZ; how it was run: as §1
[18] = tested on: Moraxella catarrhalis; assay: Antibacterial activity against beta-lactamase producing Moraxella catarrhalis isolate 3 at 500 ug/ml after overnight incubation by disc diffusion assay; assay type: functional, organism-based
[19] = tested on: Moraxella catarrhalis; assay: Antibacterial activity against beta-lactamase producing Moraxella catarrhalis isolate 6 at 500 ug/ml after overnight incubation by disc diffusion assay; assay type: functional, organism-based
[20] = tested on: Moraxella catarrhalis; assay: Antibacterial activity against beta-lactamase producing Moraxella catarrhalis isolate 4 at 10 ug/disc after overnight incubation by disc diffusion assay; assay type: functional; conditions: for zone of inhibition at 10 µg/disc: read-out: IZ; how it was run: as §1
[21] = tested on: Moraxella catarrhalis; assay: Antibacterial activity against beta-lactamase producing Moraxella catarrhalis isolate 6 at 10 ug/disc after overnight incubation by disc diffusion assay; assay type: functional; conditions: for zone of inhibition at 10 µg/disc: read-out: IZ; how it was run: as §1
[22] = tested on: Moraxella catarrhalis; assay: Antibacterial activity against beta-lactamase producing Moraxella catarrhalis isolate 6 at 10 ug/disc after overnight incubation by disc diffusion assay in presence of 1 mol equiv of glutathione; assay type: functional; conditions: for zone of inhibition at 10 µg/disc: read-out: IZ
[23] = tested on: Moraxella catarrhalis; assay: Antibacterial activity against beta-lactamase producing Moraxella catarrhalis isolate 5 at 10 ug/disc after overnight incubation by disc diffusion assay; assay type: functional; conditions: for zone of inhibition at 10 µg/disc: read-out: IZ; how it was run: as §1
[24] = tested on: Mycobacterium tuberculosis; assay: Antimycobacterial activity against wild type Mycobacterium tuberculosis H37Rv at 200 ug/ml by Alamar blue assay; assay type: functional, organism-based
[25] = tested on: Moraxella catarrhalis; assay: Antibacterial activity against beta-lactamase producing Moraxella catarrhalis isolate 2 at 500 ug/ml after overnight incubation by disc diffusion assay; assay type: functional, organism-based
[26] = tested on: Moraxella catarrhalis; assay: Antibacterial activity against beta-lactamase producing Moraxella catarrhalis isolate 5 at 500 ug/ml after overnight incubation by disc diffusion assay; assay type: functional, organism-based
[27] = tested on: Moraxella catarrhalis; assay: Antibacterial activity against beta-lactamase producing Moraxella catarrhalis isolate 2 after 48 hrs incubation by microdilution broth method; assay type: functional; conditions: isolate 2, 48 h; how it was run: as §2
[28] = tested on: Mycobacterium tuberculosis; assay: Antimycobacterial activity against wild type Mycobacterium tuberculosis H37Rv by Alamar blue assay; assay type: functional
[29] = tested on: Moraxella catarrhalis; assay: Antibacterial activity against beta-lactamase producing Moraxella catarrhalis isolate 6 after 48 hrs incubation by microdilution broth method; assay type: functional; conditions: isolate 6, 48 h; how it was run: as §2
[30] = tested on: Moraxella catarrhalis; assay: Antibacterial activity against beta-lactamase producing Moraxella catarrhalis isolate 1 after 48 hrs incubation by microdilution broth method; assay type: functional; conditions: isolate 1, 48 h; how it was run: as §2
[31] = tested on: Moraxella catarrhalis; assay: Antibacterial activity against beta-lactamase producing Moraxella catarrhalis isolate 3 after 48 hrs incubation by microdilution broth method; assay type: functional; conditions: isolate 3, 48 h; how it was run: as §2
[32] = tested on: Moraxella catarrhalis; assay: Antibacterial activity against beta-lactamase producing Moraxella catarrhalis isolate 5 after 48 hrs incubation by microdilution broth method; assay type: functional; conditions: isolate 5, 48 h; how it was run: as §2
[33] = tested on: Moraxella catarrhalis; assay: Antibacterial activity against beta-lactamase producing Moraxella catarrhalis isolate 4 after 48 hrs incubation by microdilution broth method; assay type: functional; conditions: isolate 4, 48 h; how it was run: as §2

Compound: CCC(CC)(CO)SC1CC(=O)N1 (stereo not drawn)
- Activity [1]: inactive
- Activity [2]: inactive
- Activity [3]: inactive
- inhibition zone (IZ) [4]: inactive
- Activity [5]: inactive
- inhibition zone (IZ) [6]: inactive
- inhibition zone (IZ) [7]: inactive
- Activity [8]: inactive
- Activity [9]: inactive
- inhibition zone (IZ) [10]: inactive
- inhibition zone (IZ) [11]: inactive
- Activity [12]: inactive
- Activity [13]: inactive

Compound: Nc1ccc(SC2CC(=O)N2S(=O)(=O)O)cc1 (racemic)
- inhibition zone (IZ) [14]: inactive
- Activity [1]: inactive
- inhibition zone (IZ) [15]: inactive
- Activity [2]: inactive
- Activity [3]: inactive
- antibacterial activity (active/not active) [16]: Active
- inhibition zone (IZ) [17]: inactive
- inhibition zone (IZ) [4]: inactive
- Activity [5]: inactive
- antibacterial activity (active/not active) [18]: Active
- zone of inhibition at 10 µg/disc [6]: 8 mm
- inhibition zone (IZ) [7]: inactive
- antibacterial activity (active/not active) [19]: Active
- zone of inhibition at 10 µg/disc [20]: 8 mm
- Activity [8]: inactive
- inhibition zone (IZ) [21]: inactive
- Activity [9]: inactive
- inhibition zone (IZ) [10]: inactive
- inhibition zone (IZ) [11]: inactive
- Activity [12]: inactive
- inhibition zone (IZ) [22]: inactive
- inhibition zone (IZ) [23]: inactive
- Activity [13]: inactive
- antimycobacterial activity (active/not active) [24]: Active
- antibacterial activity (active/not active) [25]: Active
- antibacterial activity (active/not active) [26]: Active

Compound: CCC(C=O)(CC)SSC(CC)(CC)C1C(OC)C(=O)N1CC(=O)OC (racemic)
- inhibition zone (IZ) [14]: inactive
- MBC [27]: > 500 µg/mL
- Activity [1]: inactive
- zone of inhibition at 10 µg/disc [15]: 10 mm
- Activity [2]: inactive
- Activity [3]: inactive
- inhibition zone (IZ) [17]: inactive
- inhibition zone (IZ) [4]: inactive
- MBC [28]: 200 µg/mL (≈ 493 µM)
- MBC [29]: < 15.6 µg/mL
- Activity [5]: inactive
- MBC [30]: > 500 µg/mL
- inhibition zone (IZ) [6]: inactive
- zone of inhibition at 10 µg/disc [7]: 7 mm
- inhibition zone (IZ) [20]: inactive
- MBC [31]: < 15.6 µg/mL
- Activity [8]: inactive
- inhibition zone (IZ) [21]: inactive
- MBC [32]: < 15.6 µg/mL
- MBC [33]: < 15.6 µg/mL
- Activity [9]: inactive
- zone of inhibition at 10 µg/disc [10]: 7 mm
- inhibition zone (IZ) [11]: inactive
- Activity [12]: inactive
- inhibition zone (IZ) [22]: inactive
- zone of inhibition at 10 µg/disc [23]: 7 mm
- Activity [13]: inactive

Compound: CC(=O)SC1CC(=O)N1 (racemic)
- zone of inhibition at 10 µg/disc [14]: 19 mm
- Activity [1]: inactive
- zone of inhibition at 10 µg/disc [15]: 20 mm
- Activity [2]: inactive
- Activity [3]: inactive
- zone of inhibition at 10 µg/disc [17]: 24 mm
- zone of inhibition at 10 µg/disc [4]: 19 mm
- Activity [5]: inactive
- zone of inhibition at 10 µg/disc [6]: 22 mm
- zone of inhibition at 10 µg/disc [7]: 19 mm
- zone of inhibition at 10 µg/disc [20]: 26 mm
- Activity [8]: inactive
- zone of inhibition at 10 µg/disc [21]: 20 mm
- Activity [9]: inactive
- zone of inhibition at 10 µg/disc [10]: 24 mm
- zone of inhibition at 10 µg/disc [11]: 16 mm
- Activity [12]: inactive
- zone of inhibition at 10 µg/disc [22]: 19 mm
- zone of inhibition at 10 µg/disc [23]: 28 mm
- Activity [13]: inactive

Compound: O=C1CC(Sc2ccc(O)cc2)N1S(=O)(=O)O (racemic)
- zone of inhibition at 10 µg/disc [14]: 13 mm
- MBC [27]: < 15.6 µg/mL
- Activity [1]: inactive
- zone of inhibition at 10 µg/disc [15]: 9 mm
- Activity [2]: inactive
- Activity [3]: inactive
- zone of inhibition at 10 µg/disc [17]: 7 mm
- zone of inhibition at 10 µg/disc [4]: 7 mm
- MBC [28]: > 200 µg/mL
- MBC [29]: < 15.6 µg/mL
- Activity [5]: inactive
- MBC [30]: > 500 µg/mL
- zone of inhibition at 10 µg/disc [6]: 7 mm
- zone of inhibition at 10 µg/disc [7]: 7 mm
- zone of inhibition at 10 µg/disc [20]: 8 mm
- MBC [31]: < 15.6 µg/mL
- Activity [8]: inactive
- zone of inhibition at 10 µg/disc [21]: 8 mm
- MBC [32]: < 15.6 µg/mL
- MBC [33]: < 15.6 µg/mL
- Activity [9]: inactive
- zone of inhibition at 10 µg/disc [10]: 8 mm
- zone of inhibition at 10 µg/disc [11]: 9 mm
- Activity [12]: inactive
- zone of inhibition at 10 µg/disc [22]: 8 mm
- zone of inhibition at 10 µg/disc [23]: 9 mm
- Activity [13]: inactive
